Assay outcomes deposited in PubChem by Broad Institute.
An excerpt weighted towards active compounds, which were near 3.2% of everything screened.
MLL AF4-AF9 inh: inhibitors of human MLL-AF4/AF9 interaction; P42568; AlphaScreen, biotin-AF4 peptide binding to FLAG-AF9; inhibition, % at 10 µM; actives 0.47% (n = 350,000);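 active = every replicate reaching a set inhibition limit, whatever the replicate mean, cut at about 25% in these data; inconclusive = mean inhibition reaches that limit but some replicates miss it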;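 note: 0% = plate neutral control median and 100% = total signal loss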
DENV2 CPE rescue: inhibitors of DENV2 cytopathic effect. DENV2-infected cells, cytopathic effect rescue, plate reader. CPE inhibition, % at 9.99 µM. actives 1.7% (n = 350,000); in the data active = CPE inhibition above about 20%, passing the limit was not always enough; inconclusive = no clear call, values can overlap the other calls; tested in BHK-21 cells;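 note: 0% = median of neutral control wells and 100% = median of positive control wells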
Cneo AK release: Cryptococcus neoformans lysis via adenylate kinase release; C. neoformans lysis, adenylate kinase release luminescence, 4 h; normalised: neutral wells 0, clomiphene wells 100; actives 0.2% (n = 360,000); lysis activity, % at 15 µM;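 active = mean lysis activity across replicates of at least 80%, whatever share of replicates individually reach that level; inactive = mean lysis activity below 80%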
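read-out = cell lysis signal | test system = log-phase Cryptococcus neoformans yeast cells | input = cells at 5 × 10^6 per mL | medium = fresh YPD growth medium | signal = luminescent adenylate kinase detection reagent | timing = 4 h at 37 °C static, read 1 h later | dosing = single dose | controls = Clomiphene as positive lysis control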
PfHsp90 yeast 2: reduces growth (ATP signal) of yeast expressing P. falciparum Hsp90 | S. cerevisiae expressing PfHsp90, BacTiter-Glo ATP, 48 h; yeast lacking PDR1 and PDR3 efflux regulators | inhibition, % at 9.4 µM | actives 0.32% (n = 310,000);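 active = every replicate shows inhibition above about 80%, whatever the replicate mean, limit read from the data; inconclusive = mean inhibition reaches the set limit but some replicate falls short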;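 note: 0% = DMSO neutral controls and 100% = 20 µM radicicol positive controls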
S100A4 inh HTS: inhibitors of human S100A4 binding to myosin IIA peptide. S100A4/TAMRA-MyoIIA peptide fluorescence polarization. inhibition, % at 10.7 µM. actives 0.14% (n = 360,000);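 active = mean inhibition of at least 70% across replicates, with every replicate also reaching that level; inconclusive = mean inhibition reaches 70% but some replicates fall short; inactive = mean inhibition below 70%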
Target sequence (P26447 whole entry, looked up): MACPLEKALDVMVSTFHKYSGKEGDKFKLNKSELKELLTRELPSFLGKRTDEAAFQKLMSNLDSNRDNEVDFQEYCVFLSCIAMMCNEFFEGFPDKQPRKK
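assay system = human S100A4 monomer with TAMRA-labelled myosin IIA peptide | also added = labelled myosin peptide probe, 5 nM | incubation = 5 min between mix addition and reading | control set = DMSO and TFP controls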
rRNA inh HTS: selective bacterial rRNA inhibition in E. coli; AID 720706; GFP signal change (wild-type ribosome), % (no concentration beside the values); actives 1.6% (n = 350,000); E. coli WT GFP vs humanized-ribosome RFP mutants, fluorescence, 24 h; active compounds read low; DMSO median 0, no signal -100;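 active = significant combined selectivity score with lowered wild-type GFP, culture density cut under 30%, mutant RFP and density less affected; inactive = any of these conditions unmet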
The depositor's hits bear a star; u = inconclusive; x = not tested or not shown; ! = not active in a repeat.

SMILES	MLL AF4-AF9 inh	DENV2 CPE rescue	Cneo AK release	PfHsp90 yeast 2	S100A4 inh HTS	rRNA inh HTS
C[C@H](CO)N1C[C@H](C)[C@H](CN(C)C(=O)Nc2ccc(F)cc2)OCc2ccccc2-c2c(n(C)c3ccccc23)C1=O	-2	73*!	1	x	-4	4
CCCn1c(-c2ccc[nH]c2=O)nc2cc(C)c(C)cc21	-7	25*	x	1	1	3
CN(C)c1ccc(CNc2ccc3c(c2)ncn3C(C)(C)C)cc1	35*	-6	-2	-2	3	9
COc1ccc(-c2ccc(C3[C@H]4CNC[C@@H]3N4C(=O)Nc3ccccc3F)cc2)cc1 (some centres not stated)	1	26*!	x	x	-4	-7
Cc1noc(C)c1NC(=O)N[C@@H]1CC[C@@H](CC(=O)Nc2ccc(-c3ccccc3)cc2)O[C@@H]1CO	-13	5	1	x	14	-3
CC(=O)c1ccc(OCc2cc(C(=O)N3CCC(c4ccncc4)CC3)no2)cc1	3	0	-1	8	2	-4
Cc1ccc(CNC(=O)c2ccc(N(C)S(=O)(=O)c3ccccc3)cc2)cc1	0	-5	-1	10	4	-33*
CO[C@H]1CN(C)C(=O)c2ccc(NC(=O)C3CCCC3)cc2OC[C@H](C)N(C)C[C@@H]1C	-5	52*	x	x	0	0
CC(C)C[C@H]1CN([C@@H](Cc2ccc(O)cc2)CN2CCC[C@H]2CN2C(=O)C(=O)NC[C@@H]2Cc2ccccc2)C(=O)C(=O)N1CCc1ccccc1	2	-11	x	x	-1	-33
Cc1ccc(CCNS(=O)(=O)c2ccc3c(c2)NC(=O)CCS3)cc1	-2	1	-2	10	-2	-8
COc1ccc2c3c([nH]c2c1)[C@@H](CO)N(S(C)(=O)=O)CC31CCN(C(=O)c2cccnc2)CC1	-4	-3	x	x	-6	0
CCCN(C)C[C@H]1OCc2ccccc2-c2ccccc2C(=O)N([C@@H](C)CO)C[C@H]1C	x	x	x	x	x	-1
O=C(c1cccc(F)c1)N1CC2(C1)[C@H](c1ccccc1)[C@H](CO)N2C(=O)C1CC1	-3	34*	x	x	5	-5
CCCNC(=O)N1CC2(CCN(Cc3cccc(OC)c3)CC2)c2c([nH]c3cc(OC)ccc23)[C@H]1CO	9	-12	x	x	x	1
COc1ccccc1Oc1cn[nH]c1-c1ccc(O)cc1O	7	u	x	-11	-4	-21*
C[C@@H]1CN([C@@H](C)CO)C(=O)c2cc(NC(=O)CCC(F)(F)F)ccc2O[C@@H]1CN(C)CC1CC1	-5	-3	1	x	-30	5
C[C@@H]1CCCCO[C@H](CN(C)C(=O)c2ccncc2)[C@H](C)CN([C@H](C)CO)C(=O)c2cc(NS(=O)(=O)c3ccccc3)ccc2O1	-2	4	4	x	8	-3
CCC(=O)N1CC2(C1)[C@@H](c1ccccc1)[C@@H](CO)N2C(=O)c1cccnc1	0	29*	x	x	-1	4
C[C@H]1CN([C@@H](C)CO)C(=O)c2cc(NC(=O)CCC(F)(F)F)ccc2O[C@@H]1CN(C)S(=O)(=O)c1cn(C)cn1	-6	10	2	x	98*	4
C[C@@H]1CN([C@H](C)CO)C(=O)c2cccc(NS(=O)(=O)c3ccc(F)cc3)c2O[C@@H]1CN(C)S(=O)(=O)c1cccs1	-2	12	-5	x	-7	-3
CC(C)NC(=O)N(C)C[C@H]1Oc2cc(C#Cc3ccccn3)ccc2S(=O)(=O)N([C@@H](C)CO)C[C@@H]1C	-2	-8	-3	x	8	-2
C[C@H]1CN([C@@H](C)CO)C(=O)c2cc(C#Cc3ccncc3)cnc2O[C@@H]1CN(C)CC1CCOCC1	-7	-7	48	x	-4	4
CSc1ccccc1OCc1cc(C(=O)NCCN2CCCc3ccccc32)no1	1	9	x	9	95*	-6
COc1ccc(/C=N/N2CCN(c3ccc(Cl)cc3)CC2)cc1	-1	2	-2	-9	-1	-1
CCO[C@@H]1OC(C(=O)Nc2ccccc2)=C[C@H](c2coc3ccccc3c2=O)[C@H]1CCCO	3	-5	102*!	-7	-7	-35
SMILES	MLL AF4-AF9 inh	DENV2 CPE rescue	Cneo AK release	PfHsp90 yeast 2	S100A4 inh HTS	rRNA inh HTS
CSCCC(NS(=O)(=O)c1cccs1)C(=O)NCc1ccc(C)cc1 (configuration not stated)	2	-3	4	-33	2	-6
O=C(CSc1ncc(-c2ccc(F)cc2)n1Cc1ccco1)Nc1ccc2c(c1)OCO2	x	x	-2	-20	x	x
CCCC(=O)Nc1ccc2c(c1)OC[C@@H](C)N(Cc1ccncc1)C[C@H](C)[C@@H](OC)CN(C)C2=O	-8	25*	47	x	4	-2
C/C=C/c1ccc2c(c1)O[C@H](CN(C)C(=O)C1CCCCC1)[C@H](C)CN([C@@H](C)CO)S2(=O)=O	2	-1	0	x	6	-7
CCC(=O)N1CC2(C1)CN(C(=O)c1ccccn1)[C@@H](CO)c1c2c2ccc(OC)cc2n1C	-5	8	x	x	13	4
Cc1nn(C)cc1NC(=O)C[C@H]1CC[C@H]2[C@H](COc3ccc(NC(=O)Nc4cccc(Cl)c4)cc3C(=O)N2C)O1	5	-4	2	x	-5	-1
CCS(=O)(=O)N1CCCCN2[C@H](CO)[C@@H](c3ccc(C#CC(C)(C)O)cc3)[C@H]2C1	0	22*	0	x	-14	1
C=CCNC(=O)N1c2ccccc2Sc2ccccc21	0	0	0	2	17	-24*
CCCC(=O)Nc1ccc2c(c1)C(=O)N(C)[C@H]1CC[C@H](CC(=O)NCCCN(C)C)O[C@H]1CO2	1	49*	2	x	-6	3
Cc1c(F)cccc1NC(=O)CCCCCC1NC(=O)NC1C (configuration not stated)	90*	2	5	x	-2	19
